Key:
[1] = molecular target: T1, E3 ubiquitin-protein ligase XIAP (Homo sapiens, UniProt P98170); experiment: Inhibition of XIAP-Bir3 domain at 10 uM by TR-FRET assay
How it was run: (§1)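 TR-FRET displacement. BIR3 protein (10 nM) and biotin-lc-GGIPVA SMAC peptide (10 nM) mixed with compound in DMSO, 1 h at 4 °C. Eu-antibody conjugate (5 nM) and APC-streptavidin (2 nM) then added, incubated overnight at 4 °C. Excitation 340 nm, emission 665 nm. Screen at 100, 10, 1 and 0.1 μM; actives run as 6–7-point dilutions in duplicate.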

[2] = molecular target: T1, E3 ubiquitin-protein ligase XIAP; experiment: Inhibition of XIAP-Bir3 domain at 100 uM by TR-FRET assay; how it was run: as §1
[3] = test system: MDA-MB-231; experiment: Cytotoxicity against human ER-negative MDA-MB-231 cells assessed as cell viability after 72 hrs; format: functional, cell-based; settings: MDA-MB-231, 72 h
How it was run: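 MDA-MB-231 (ER-negative) kept in DMEM + 10% FBS at 37 °C, 5% CO2. Seeded at 5000 cells/well and left overnight, then exposed for 72 h to a range of compound concentrations in serum-free DMEM (final DMSO 0.1%). Viability read by ATPlite one-step luminescence, four replicates. IC50 obtained by curve fitting.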

[4] = molecular target: T1, E3 ubiquitin-protein ligase XIAP; experiment: Inhibition of XIAP by FP assay
[5] = molecular target: T1, E3 ubiquitin-protein ligase XIAP; experiment: Inhibition of XIAP-Bir3 domain by NMR titration
How it was run: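 NMR Kd. 1H chemical-shift changes of resolved BIR3 resonances (BIR3 at 100 μM) followed across ligand concentrations, at least six points. Kd from a nonlinear least-squares fit of fractional bound population versus total ligand, single-site model. 2D [15N,1H]HSQC acquired at 300 K.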

[6] = molecular target: T1, E3 ubiquitin-protein ligase XIAP; experiment: Inhibition of XIAP-Bir3 domain by calorimetric titration assay
How it was run: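 ITC at 25 °C. Purified XIAP BIR3 (100 μM) in the cell, compound (1 mM) in the syringe, both in degassed PBS pH 7.4. Blank-subtracted, normalized heats fitted to a single-site model; Kd taken as 1/Ka.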

[7] = test system: RPMI-8226; experiment: Cytotoxicity against human RPMI8226 cells assessed as cell viability; format: functional, cell-based
[8] = molecular target: T1, E3 ubiquitin-protein ligase XIAP; experiment: Inhibition of XIAP by FRET assay; how it was run: as §1
[9] = test system: Jurkat; experiment: Cytotoxicity against human Jurkat cells assessed as cell viability; format: functional, cell-based

T1 sequence (P98170 whole entry, the tested form may be a part): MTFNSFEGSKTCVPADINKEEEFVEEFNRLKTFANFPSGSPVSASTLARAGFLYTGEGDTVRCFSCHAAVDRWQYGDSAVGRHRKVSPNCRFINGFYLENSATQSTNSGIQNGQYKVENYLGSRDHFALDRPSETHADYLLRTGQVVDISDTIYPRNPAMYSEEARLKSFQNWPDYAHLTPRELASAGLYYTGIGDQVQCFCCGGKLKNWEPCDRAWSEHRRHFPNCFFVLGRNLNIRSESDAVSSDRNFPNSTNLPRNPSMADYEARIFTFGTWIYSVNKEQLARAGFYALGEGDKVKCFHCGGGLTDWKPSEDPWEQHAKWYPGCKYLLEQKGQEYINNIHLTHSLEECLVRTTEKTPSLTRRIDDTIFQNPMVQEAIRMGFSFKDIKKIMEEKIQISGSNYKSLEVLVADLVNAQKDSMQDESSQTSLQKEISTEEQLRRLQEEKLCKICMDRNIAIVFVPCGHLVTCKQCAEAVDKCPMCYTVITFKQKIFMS

| SMILES | inhibition [1] | inhibition [2] | IC50 [3] | other results |
| --- | --- | --- | --- | --- |
| CC(C)[C@H](NC(=O)[C@H](C)N)C(=O)N1CCCN(C2CCCCC2)CC1C(=O)NC(c1ccccc1)c1ccccc1 (stereo partly specified) | 15.6% | 82.5% | > 50 µM |  |
| CN[C@@H](C)C(=O)NC1CCC[C@H]2[C@@H](Cc3ccccc3)C[C@@H](C(=O)N[C@@H]3CCCc4ccccc43)N2C1=O (stereo partly specified) |  |  | 0.026 µM | Kd [4]: 31 nM |
| CC(C)C(NC(=O)[C@H](C)N)c1nc(C(=O)NCc2ccccc2)cs1 (stereo partly specified) | 19.9% | 23.4% | > 50 µM |  |
| CCN1CCN(C(=O)[C@@H](NC(=O)[C@H](C)N)C(C)C)C(C(=O)NC(c2ccccc2)c2ccccc2)C1 (stereo partly specified) | 77.2% | 96.9% | > 50 µM | Kd [5]: 27.7 µM; Kd [6]: 21.6 µM |
| CC(C)[C@H](NC(=O)[C@H](C)N)C(=O)N1CCN(Cc2ccccc2)CC1C(=O)NC(c1ccccc1)c1ccccc1 (stereo partly specified) |  |  | 31 µM |  |
| CC(C)C(NC(=O)[C@H](C)N)c1nc(C(=O)NCc2ccccc2)c(-c2ccccc2)s1 (stereo partly specified) | 58% | 97.2% | > 50 µM |  |
| CN[C@@H](C)C(=O)N[C@H](C(=O)N1CC[C@H]2CN(CCc3ccccc3)CC[C@H]21)C1CCCCC1 |  |  |  | IC50 [7]: 30 µM; IC50 [8]: 280 nM |
| CC(C)[C@H](NC(=O)[C@H](C)N)C(=O)N1C(C(=O)NC(c2ccccc2)c2ccccc2)CSC1(C)C (stereo in doubt) | 16.7% | 83.6% |  |  |
| CN[C@@H](C)C(=O)NC1CCC[C@H]2SC[C@@H](C(=O)Nc3cc(C)nn3-c3ccccc3)N2C1=O (stereo partly specified) |  |  | 2 µM |  |
| CC(C)[C@H](NC(=O)[C@H](C)N)C(=O)N1C(C(=O)NC(c2ccccc2)c2ccccc2)CSC1(C)C (single isomer, unassigned; diastereomer A) | 67.4% | 97.1% |  |  |
| CC(C)[C@H](NC(=O)[C@H](C)N)C(=O)N1C(C(=O)NC(c2ccccc2)c2ccccc2)CSC1(C)C (stereo in doubt; 9) [listing 1 of 2 here] |  |  | > 50 µM |  |
| COc1ccc(CCN2CCC[C@H]2CN(C(=O)Nc2ccccc2)[C@@H](CNC(=O)Nc2ccccc2)CC2CCCCC2)cc1 |  |  |  | IC50 [9]: 5 µM |
| CC(C)[C@H](NC(=O)[C@H](C)N)C(=O)N1C(C(=O)NC(c2ccccc2)c2ccccc2)CSC1(C)C (stereo in doubt; 9) [listing 2 of 2 here] | 15.8% | 83.2% |  |  |
| CC(C)[C@H](NC(=O)[C@H](C)N)C(O)c1nnnn1CCc1ccccc1 (stereo partly specified) | 15% | 20.7% | > 50 µM |  |

— ChEMBL document CHEMBL1671818, “Screening multicomponent reactions for X-linked inhibitor of apoptosis-baculoviral inhibitor of apoptosis protein repeats domain binder” (J Med Chem, 2011)
